Test results published in ChEMBL document CHEMBL2057140, “Design, synthesis, biological evaluation and molecular modeling of novel 1,3,4-oxadiazole derivatives based on Vanillic acid as potential immunosuppressive agents” (Bioorg Med Chem, 2012).
Calls of active or inactive are those of the source. No cut-off for these calls is given here.

What was measured:
[1] = target: Phosphatidylinositol 4,5-bisphosphate 3-kinase catalytic subunit gamma isoform (Homo sapiens, UniProt P48736); assay: Inhibition of PI3Kgamma after 4 hrs
Chain of Phosphatidylinositol 4,5-bisphosphate 3-kinase catalytic subunit gamma isoform (P48736 whole entry, canonical isoform): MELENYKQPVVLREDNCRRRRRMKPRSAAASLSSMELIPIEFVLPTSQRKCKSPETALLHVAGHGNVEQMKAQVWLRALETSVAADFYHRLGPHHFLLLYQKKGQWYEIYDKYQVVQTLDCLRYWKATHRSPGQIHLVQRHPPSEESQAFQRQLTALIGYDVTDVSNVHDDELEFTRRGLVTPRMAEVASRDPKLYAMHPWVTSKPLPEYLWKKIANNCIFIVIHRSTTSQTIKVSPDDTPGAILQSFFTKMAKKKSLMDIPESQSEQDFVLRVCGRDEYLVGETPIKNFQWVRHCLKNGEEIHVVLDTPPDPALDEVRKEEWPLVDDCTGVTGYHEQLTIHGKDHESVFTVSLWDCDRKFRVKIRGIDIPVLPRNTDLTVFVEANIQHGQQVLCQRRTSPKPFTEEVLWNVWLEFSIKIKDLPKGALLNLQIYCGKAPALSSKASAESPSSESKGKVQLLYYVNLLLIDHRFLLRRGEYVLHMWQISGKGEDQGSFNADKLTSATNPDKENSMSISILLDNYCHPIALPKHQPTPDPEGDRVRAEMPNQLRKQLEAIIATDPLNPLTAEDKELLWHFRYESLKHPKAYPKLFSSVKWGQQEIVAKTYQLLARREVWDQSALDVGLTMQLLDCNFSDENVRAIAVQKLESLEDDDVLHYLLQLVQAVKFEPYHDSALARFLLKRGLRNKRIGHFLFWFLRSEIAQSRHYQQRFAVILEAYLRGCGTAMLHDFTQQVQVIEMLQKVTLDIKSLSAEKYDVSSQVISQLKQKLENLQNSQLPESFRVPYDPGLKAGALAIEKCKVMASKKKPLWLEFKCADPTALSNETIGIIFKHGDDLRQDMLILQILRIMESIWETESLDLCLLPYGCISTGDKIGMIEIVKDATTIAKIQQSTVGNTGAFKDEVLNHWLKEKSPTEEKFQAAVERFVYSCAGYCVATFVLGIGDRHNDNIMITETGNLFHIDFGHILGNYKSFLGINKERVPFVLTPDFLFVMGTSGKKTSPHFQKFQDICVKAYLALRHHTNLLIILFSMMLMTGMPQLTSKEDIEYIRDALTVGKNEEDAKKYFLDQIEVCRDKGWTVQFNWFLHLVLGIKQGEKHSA

T-cell [2] = assay: Selectivity index ratio of CC50 for BALB/c mouse lymph node cells to IC50 for BALB/c mouse ConA-induced T cell proliferation; format: functional
Outline: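 Ratio of the lymph node cell CC₅₀ from the 24 h MTT cytotoxicity assay to the IC₅₀ against ConA-stimulated proliferation from the 72 h MTT assay.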

[3] = Immunosuppressive activity in BALB/c mouse T cells assessed as inhibition of ConA-induced T cell proliferation incubated 24 hrs post ConA-induction for 72 hrs by MTT assay; format: functional, cell-based
Outline: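 BALB/C lymph node cells, 5 × 10⁵ per well, stimulated with ConA at […] for 24 h, then left untreated or given compounds for 72 h. MTT (4 mg/mL in PBS) added for the last 4 h; proliferation read by MTT and IC₅₀ reported with SD.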

[4] = Cytotoxicity against BALB/c mouse lymph node cells after 24 hrs by MTT assay; format: cell-based
Outline: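 Fresh BALB/C mouse lymph node cells, 5 × 10⁵ per well, given compounds at […] for 24 h at 37 °C, 5% CO₂; untreated cells served as control. MTT (4 mg/mL in PBS) added for the final 4 h, formazan dissolved in DMSO, absorbance read at 570 nm; CC₅₀ reported with SD.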

Mus musculus [5] = species on record: Mus musculus; assay: Inhibition of PI3K-mediated AKT inhibition in BALB/c mouse lymph node cells assessed as reduction in ConA-induced IL10 production at 5 uM incubated for 2 hrs prior to ConA-indution measured after 22 hrs by ELISA
Outline: (§1)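 Mouse lymph node cells kept in DMEM with 10% FBS, penicillin and streptomycin at 37 °C, 5% CO₂. Pre-treated with compound at […] or vehicle for 2 h, then with ConA at […] for 22 h. Media centrifuged, and IL-1, IL-6 and IL-10 quantified by mouse ELISA kits.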

Mus musculus [6] = species on record: Mus musculus; assay: Inhibition of PI3K-mediated AKT inhibition in BALB/c mouse lymph node cells assessed as reduction in ConA-induced IL6 production at 5 uM incubated for 2 hrs prior to ConA-indution measured after 22 hrs by ELISA; outline: as §1
Mus musculus [7] = species on record: Mus musculus; assay: Inhibition of PI3K-mediated AKT inhibition in BALB/c mouse lymph node cells assessed as reduction in ConA-induced IL1 production at 5 uM incubated for 2 hrs prior to ConA-indution measured after 22 hrs by ELISA; outline: as §1
T-cell [8] = assay: Induction of apoptosis in BALB/c mouse ConA-activated T cells assessed as early apoptotic cells at 25 uM incubated 24 hrs-post ConA-activation for 24 hrs by AnnexinV-FITC based flow cytometry relative to vehicle treated control; format: functional
Outline: (§2)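 Lymph node cells, 3 × 10⁶ per well, stimulated with ConA at […] for 24 h, then exposed to compound at 0.25, 2.5 or 25 µM for 24 h. Cells harvested, stained with Annexin V-FITC and propidium iodide, and apoptotic fraction measured by flow cytometry.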

T-cell [9] = assay: Induction of apoptosis in BALB/c mouse ConA-activated T cells assessed as early apoptotic cells at 2.5 uM incubated 24 hrs-post ConA-activation for 24 hrs by AnnexinV-FITC based flow cytometry relative to vehicle treated control; format: functional; outline: as §2
T-cell [10] = assay: Induction of apoptosis in BALB/c mouse ConA-activated T cells incubated 24 hrs-post ConA-activation for 24 hrs by AnnexinV-FITC based flow cytometry; format: functional; outline: as §2
T-cell [11] = assay: Induction of apoptosis in BALB/c mouse ConA-activated T cells assessed as early apoptotic cells at 0.25 uM incubated 24 hrs-post ConA-activation for 24 hrs by AnnexinV-FITC based flow cytometry relative to vehicle treated control; format: functional; outline: as §2

COc1cc(-c2nnc(SCc3ccc(C)cc3)o2)ccc1O
IC50 [1]: 7.41 µM
Ratio CC50/IC50 (T-cell [2]): 88.5
IC50 [3]: 6.21 µM
CC50 at 24 h [4]: 549 µM

COc1cc(-c2nnc(SCc3ccc(Br)cc3)o2)ccc1OCc1ccc(Br)cc1
Ratio CC50/IC50 (T-cell [2]): 12.99
IC50 [3]: 17.3 µM
CC50 at 24 h [4]: 225 µM

COc1cc(-c2nnc(SCc3cc(F)cc(F)c3)o2)ccc1OCc1cc(F)cc(F)c1
Ratio CC50/IC50 (T-cell [2]): 18.49
IC50 [3]: 14.4 µM
CC50 at 24 h [4]: 266 µM

COc1cc(-c2nnc(SCc3cccc(Br)c3)o2)ccc1O
Ratio CC50/IC50 (T-cell [2]): 7.95
IC50 [3]: 48.1 µM
CC50 at 24 h [4]: 382 µM

COc1cc(-c2nnc(SCc3ccccc3C)o2)ccc1O
IC50 [1]: 6.48 µM
Ratio CC50/IC50 (T-cell [2]): 70.36
IC50 [3]: 8.42 µM
CC50 at 24 h [4]: 592 µM

COc1cc(-c2nnc(SCc3ccc(C)cc3)o2)ccc1OCc1ccc(C)cc1
Ratio CC50/IC50 (T-cell [2]): 30.38
IC50 [3]: 9.06 µM
CC50 at 24 h [4]: 275 µM

COc1cc(-c2nnc(SCc3ccc(F)cc3)o2)ccc1O
Ratio CC50/IC50 (T-cell [2]): 83.62
IC50 [3]: 8.19 µM
CC50 at 24 h [4]: 685 µM

COc1cc(-c2nnc(SCc3ccc(F)cc3F)o2)ccc1OCc1ccc(F)cc1F
Ratio CC50/IC50 (T-cell [2]): 14.1
IC50 [3]: 12.9 µM
CC50 at 24 h [4]: 182 µM

COc1cc(-c2nnc(SCc3ccccc3[N+](=O)[O-])o2)ccc1O
Ratio CC50/IC50 (T-cell [2]): 34.45
IC50 [3]: 9.6 µM
CC50 at 24 h [4]: 331 µM

COc1cccc(COc2ccc(-c3nnc(SCc4cccc(OC)c4)o3)cc2OC)c1
Ratio CC50/IC50 (T-cell [2]): 24.04
IC50 [3]: 10.1 µM
CC50 at 24 h [4]: 242 µM

COc1cc(-c2nnc(SCc3c(F)cccc3F)o2)ccc1OCc1c(F)cccc1F
IC50 [1]: 5.74 µM
Ratio CC50/IC50 (T-cell [2]): 34.21
IC50 [3]: 5.22 µM
CC50 at 24 h [4]: 179 µM

COc1cc(-c2nnc(SCc3ccccc3C)o2)ccc1OCc1ccccc1C
Ratio CC50/IC50 (T-cell [2]): 15.19
IC50 [3]: 18.9 µM
CC50 at 24 h [4]: 195 µM

COc1cc(-c2nnc(SCc3ccc(Cl)cc3)o2)ccc1O
Ratio CC50/IC50 (T-cell [2]): 43.35
IC50 [3]: 11.1 µM
CC50 at 24 h [4]: 480 µM

COc1cc(-c2nnc(SCc3ccc([N+](=O)[O-])cc3)o2)ccc1OCc1ccc([N+](=O)[O-])cc1
Ratio CC50/IC50 (T-cell [2]): 20.48
IC50 [3]: 7.6 µM
CC50 at 24 h [4]: 156 µM

COc1cc(-c2nnc(SCc3ccccc3Cl)o2)ccc1OCc1ccccc1Cl
Ratio CC50/IC50 (T-cell [2]): 8.67
IC50 [3]: 10.6 µM
CC50 at 24 h [4]: 144 µM

COc1cc(-c2nnc(SCc3ccccc3F)o2)ccc1OCc1ccccc1F
inhibition (Mus musculus [5]): Active
inhibition (Mus musculus [6]): Active
inhibition (Mus musculus [7]): Active
IC50 [1]: 5.12 µM
Ratio CC50/IC50 (T-cell [2]): 35.89
IC50 [3]: 4.76 µM
CC50 at 24 h [4]: 171 µM

COc1cc(-c2nnc(SCc3cccc(Br)c3)o2)ccc1OCc1cccc(Br)c1
Ratio CC50/IC50 (T-cell [2]): 17.66
IC50 [3]: 9.12 µM
CC50 at 24 h [4]: 161 µM

COc1cc(-c2nnc(SCc3ccc(F)cc3)o2)ccc1OCc1ccc(F)cc1
Ratio CC50/IC50 (T-cell [2]): 11.89
IC50 [3]: 12.9 µM
CC50 at 24 h [4]: 153 µM

C/C=C/C[C@@H](C)[C@@H](O)[C@H]1C(=O)N[C@@H](CC)C(=O)N(C)CC(=O)N(C)[C@@H](CC(C)C)C(=O)N[C@@H](C(C)C)C(=O)N(C)[C@@H](CC(C)C)C(=O)N[C@@H](C)C(=O)N[C@H](C)C(=O)N(C)[C@@H](CC(C)C)C(=O)N(C)[C@@H](CC(C)C)C(=O)N(C)[C@@H](C(C)C)C(=O)N1C [CYCLOSPORINE]
Ratio CC50/IC50 (T-cell [2]): 82.19

COc1cc(-c2nnc(SCc3ccccc3F)o2)ccc1O
Ratio CC50/IC50 (T-cell [2]): 81.82
IC50 [3]: 5.79 µM
CC50 at 24 h [4]: 474 µM

COc1cccc(CSc2nnc(-c3ccc(O)c(OC)c3)o2)c1
IC50 [1]: 2.87 µM
Ratio CC50/IC50 (T-cell [2]): 52.55
IC50 [3]: 7.41 µM
CC50 at 24 h [4]: 389 µM

COc1cc(-c2nnc(SCc3cccc([N+](=O)[O-])c3)o2)ccc1O
Ratio CC50/IC50 (T-cell [2]): 24.59
IC50 [3]: 16 µM
CC50 at 24 h [4]: 392 µM

COc1cc(-c2nnc(SCc3ccc(Cl)cc3)o2)ccc1OCc1ccc(Cl)cc1
Ratio CC50/IC50 (T-cell [2]): 5
IC50 [3]: 17.2 µM
CC50 at 24 h [4]: 136 µM

COc1cc(-c2nnc(SCc3c(F)cccc3F)o2)ccc1O
Ratio CC50/IC50 (T-cell [2]): 57.1
IC50 [3]: 10.1 µM
CC50 at 24 h [4]: 575 µM

COc1cc(-c2nnc(SCc3ccccc3Br)o2)ccc1OCc1ccccc1Br
Ratio CC50/IC50 (T-cell [2]): 17.33
IC50 [3]: 8.71 µM
CC50 at 24 h [4]: 151 µM

COc1cc(-c2nnc(SCc3cccc(Cl)c3)o2)ccc1OCc1cccc(Cl)c1
Ratio CC50/IC50 (T-cell [2]): 11.23
IC50 [3]: 15.8 µM
CC50 at 24 h [4]: 178 µM

COc1cc(-c2nnc(SCc3ccc([N+](=O)[O-])cc3)o2)ccc1O
Ratio CC50/IC50 (T-cell [2]): 48.6
IC50 [3]: 14.2 µM
CC50 at 24 h [4]: 688 µM

COc1cc(-c2nnc(SCc3ccccc3Cl)o2)ccc1O
Ratio CC50/IC50 (T-cell [2]): 66.94
IC50 [3]: 8.43 µM
CC50 at 24 h [4]: 564 µM

COc1cc(-c2nnc(SCc3ccc(F)cc3F)o2)ccc1O
Ratio CC50/IC50 (T-cell [2]): 53.67
IC50 [3]: 9.69 µM
CC50 at 24 h [4]: 520 µM

COc1cc(-c2nnc(SCc3ccccc3Br)o2)ccc1O
Ratio CC50/IC50 (T-cell [2]): 20.42
IC50 [3]: 17.8 µM
CC50 at 24 h [4]: 363 µM

COc1cc(-c2nnc(SCc3cccc(Cl)c3)o2)ccc1O
Ratio CC50/IC50 (T-cell [2]): 56.74
IC50 [3]: 8.29 µM
CC50 at 24 h [4]: 470 µM

COc1cc(-c2nnc(SCc3ccccc3)o2)ccc1O
inhibition (Mus musculus [5]): Active
Activity (T-cell [8]): 4.98%
inhibition (Mus musculus [6]): Active
Activity (T-cell [9]): 4.34%
inhibition (Mus musculus [7]): Active
Activity (T-cell [10]): Dose-dependent effect
Activity (T-cell [11]): 2.43%
IC50 [1]: 1.34 µM
Ratio CC50/IC50 (T-cell [2]): 168.83
IC50 [3]: 1.25 µM
CC50 at 24 h [4]: 211 µM

COc1cc(-c2nnc(SCc3cccc([N+](=O)[O-])c3)o2)ccc1OCc1cccc([N+](=O)[O-])c1
Ratio CC50/IC50 (T-cell [2]): 13.75
IC50 [3]: 12.2 µM
CC50 at 24 h [4]: 168 µM

COc1cc(-c2nnc(SCc3ccccc3)o2)ccc1OCc1ccccc1
Ratio CC50/IC50 (T-cell [2]): 14.79
IC50 [3]: 13.3 µM
CC50 at 24 h [4]: 197 µM

COc1cc(-c2nnc(SCc3ccc(Br)cc3)o2)ccc1O
Ratio CC50/IC50 (T-cell [2]): 51.58
IC50 [3]: 8.83 µM
CC50 at 24 h [4]: 455 µM
